In ChEMBL document CHEMBL4152381, “Discovery of Benzoazepinequinoline (BAQ) Derivatives as Novel, Potent, Orally Bioavailable Respiratory Syncytial Virus Fusion Inhibitors” (J Med Chem, 2018):

What was measured:
[1] = Cytotoxicity against human Hep2 cells assessed as decrease in cell viability after 5 days by CCK8 assay; assay type: cell-based; settings: HEp-2 cells
In short: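 Uninfected HEp-2 cells, seeded at 6000 per well, were cultured 5 days with serially diluted compound alongside the CPE assay. Viability was read by CCK-8, and CC50 was the concentration cytotoxic to 50% of cells.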

[2] = Therapeutic index, ratio of CC50 for human Hep2 cells to EC50 for inhibition of RSV long fusion protein assessed as protection against virus induced cytopathic effect in infected human Hep2 cells; assay type: toxicity, cell-based; settings: HEp-2 cells, read-out: Ratio CC50/EC50
In short: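 Index computed as CC50/EC50. CC50 came from uninfected HEp-2 cells and EC50 from 50% reduction of RSV Long CPE in HEp-2 cells (MOI 0.02). Both assays ran 5 days with serially diluted compound and a CCK-8 viability read-out.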

[3] = Intrinsic clearance in rat liver microsomes; assay type: ADME, microsome; settings: read-out: CLH
In short: (§1)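 Intrinsic clearance was measured in human, rat or mouse liver microsomes and reported as scaled clearance.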

[4] = Intrinsic clearance in human liver microsomes; assay type: ADME, microsome; settings: read-out: CLH; in short: as §1
[5] = Intrinsic clearance in mouse liver microsomes; assay type: ADME, microsome; settings: read-out: CLH; in short: as §1
[6] = Effective permeability of the compound by PAMPA; assay type: ADME; settings: read-out: Peff
In short: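 Parallel artificial membrane permeability assay, with permeability reported in 10−6 cm/s.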

[7] = AUC (0 to infinity) in Wistar-Han rat at 2 mg/kg, iv after 15 mins to 24 hrs by LC/MS/MS analysis; assay type: ADME, organism-based; set-up: dose 2 mg/kg, route intravenous, time infinity; settings: in vivo
[8] = AUC (0 to infinity) in Wistar-Han rat at 10 mg/kg, po after 15 mins to 24 hrs by LC/MS/MS analysis; assay type: ADME, organism-based; set-up: dose 10 mg/kg, time infinity, route oral; settings: in vivo
[9] = Clearance in Wistar-Han rat at 2 mg/kg, iv after 15 mins to 24 hrs by LC/MS/MS analysis; assay type: ADME, organism-based; settings: in vivo
In short: (§2)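 Single-dose PK in male Wistar rats at 2 mg/kg iv and 10 mg/kg po. Plasma clearance, Vss, iv half-life, AUC and oral bioavailability were derived.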

[10] = Volume of distribution at steady state in Wistar-Han rat at 2 mg/kg, iv after 15 mins to 24 hrs by LC/MS/MS analysis; assay type: ADME, organism-based; settings: in vivo, read-out: Vdss; in short: as §2
[11] = Oral bioavailability in Wistar-Han rat at 10 mg/kg after 15 mins to 24 hrs by LC/MS/MS analysis; assay type: ADME, organism-based; settings: in vivo; in short: as §2
[12] = Solubility of the compound by LYSA; assay type: physicochemical
In short: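 Solubility measured by lyophilization solubility assay (LYSA), reported in μg/mL.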

[13] = Half life in Wistar-Han rat at 2 mg/kg, iv by LC/MS/MS analysis; assay type: ADME, organism-based; settings: in vivo; in short: as §2
[14] = Drug metabolism in rat liver microsomes assessed as dealkylation; assay type: ADME, microsome
[15] = Drug metabolism in mouse liver microsomes assessed as dealkylation; assay type: ADME, microsome
[16] = Drug metabolism in mouse liver microsomes assessed as oxidation; assay type: ADME, microsome
[17] = Drug metabolism in rat liver microsomes assessed as oxidation; assay type: ADME, microsome
[18] = Fraction unbound in human plasma; assay type: ADME, cell-free
[19] = Fraction unbound in mouse plasma; assay type: ADME, cell-free

Compound: Cc1ccc2nc(N3CCCc4ccccc4C3)cc(NCCN)c2c1
- CC50 at 120 h [1]: 9.4 µM
- selectivity ratio [2]: 129

Compound: NCCCCNc1cc(N2CCc3ccccc3C2)nc2ccccc12
- CC50 at 120 h [1]: 7.4 µM

Compound: NCCNc1cc(N2CCOc3ccccc3C2)nc2ccccc12
- CC50 at 120 h [1]: > 10 µM
- selectivity ratio [2]: > 43
- CLint scaled [3]: 20 mL/min/kg
- CLint scaled [4]: 14 mL/min/kg
- CLint scaled [5]: 25 mL/min/kg

Compound: NCCNc1cc(N2CCCc3ccccc3C2)nc2ccccc12
- CC50 at 120 h [1]: 23 µM
- selectivity ratio [2]: 115
- Papp [6]: 0.99 ×10⁻⁶ cm/s
- CLint scaled [3]: 23 mL/min/kg
- AUC(0-inf) [7]: 324 ng·h/mL
- AUC(0-inf) [8]: 510 ng·h/mL
- clearance [9]: 89 to 106 mL/min/kg
- Vd [10]: 73 to 106 L/kg
- bioavailability [11]: 32%
- CLint scaled [4]: 10 mL/min/kg
- CLint scaled [5]: 19 mL/min/kg
- solubility [12]: > 460 µg/mL
- half-life [13]: 12 h
- Drug metabolism [14]: Metabolite_Detected
- Drug metabolism [15]: Metabolite_Detected
- Drug metabolism [16]: Metabolite_Detected
- Drug metabolism [17]: Metabolite_Detected

Compound: Cc1ccc2nc(N3CCS(=O)(=O)c4ccccc4C3)cc(NCCCCCN)c2c1
- CC50 at 120 h [1]: 21 µM
- selectivity ratio [2]: 778

Compound: NC(=O)NCCNc1cc(N2CCc3ccccc3C2)nc2ccccc12
- CC50 at 120 h [1]: 80 µM
- selectivity ratio [2]: 5

Compound: NCC(O)CNc1cc(N2Cc3ccccc3C2)nc2ccccc12 (stereo unspecified)
- CC50 at 120 h [1]: 2.9 µM

Compound: COc1ccc2nc(N3CCCc4ccccc4C3)cc(NCCN)c2c1
- CC50 at 120 h [1]: 4.8 µM
- selectivity ratio [2]: 15

Compound: NCCCNc1cc(N2CCc3ccccc3C2)nc2ccccc12
- CC50 at 120 h [1]: 8.4 µM
- selectivity ratio [2]: 1

Compound: Cc1ccc2nc(N3CCS(=O)(=O)c4ccccc4C3)cc(NCCCN)c2c1
- CC50 at 120 h [1]: 21 µM
- selectivity ratio [2]: 21000

Compound: Cc1ccc2nc(N3CCS(=O)(=O)c4ccccc4C3)cc(NCCN)c2c1
- CC50 at 120 h [1]: 66 µM
- selectivity ratio [2]: 16500
- Papp [6]: 0.12 ×10⁻⁶ cm/s
- CLint scaled [3]: 8 mL/min/kg
- AUC(0-inf) [7]: 346 ng·h/mL
- clearance [9]: 97 mL/min/kg
- Vd [10]: 17 L/kg
- bioavailability [11]: 0%
- CLint scaled [4]: 5 mL/min/kg
- CLint scaled [5]: 1 mL/min/kg
- solubility [12]: > 466 µg/mL
- fraction unbound [18]: 0.078
- fraction unbound [19]: 0.08
- half-life [13]: 4.5 h

Compound: CS(=O)(=O)c1ccc2nc(N3CCCc4ccccc4C3)cc(NCCN)c2c1
- CC50 at 120 h [1]: 13 µM
- selectivity ratio [2]: 2

Compound: NCCNc1cc(N2CCCc3ccccc3C2)nc2ccc(Cl)cc12
- CC50 at 120 h [1]: > 3.2 µM
- selectivity ratio [2]: > 27

Compound: Cc1ccc2nc(N3CCC(F)(F)c4ccccc4C3)cc(NCCN)c2c1
- CC50 at 120 h [1]: 6.6 µM
- selectivity ratio [2]: 106

Compound: OCC(O)CNc1cc(N2CCc3ccccc3C2)nc2ccccc12 (stereo unspecified)
- CC50 at 120 h [1]: 66 µM
- selectivity ratio [2]: 3

Compound: NCCNc1cc(N2CCCc3ccccc3C2)nc2ccc(F)cc12
- CC50 at 120 h [1]: 8 µM
- selectivity ratio [2]: 5

Compound: NCCNc1cc(N2CCc3ccccc3C2)nc2ccccc12
- CC50 at 120 h [1]: 15 µM
- selectivity ratio [2]: 7

Compound: Cc1ccc2nc(N3CCCc4cc(F)ccc4C3)cc(NCCN)c2c1
- CC50 at 120 h [1]: > 3.2 µM
- selectivity ratio [2]: > 7
- CLint scaled [3]: 33 mL/min/kg
- CLint scaled [4]: 8 mL/min/kg
- CLint scaled [5]: 31 mL/min/kg

Compound: NCCNc1cc(N2CCS(=O)(=O)c3ccccc3C2)nc2ccccc12
- CC50 at 120 h [1]: 94 µM
- selectivity ratio [2]: 8540
- CLint scaled [3]: 3 mL/min/kg

Compound: NCCNc1cc(N2CCCc3ccccc3C2)nc2cccc(Cl)c12
- CC50 at 120 h [1]: 23 µM
- selectivity ratio [2]: 3

Compound: NCC(O)CNc1cc(N2CCc3ccccc3C2)nc2ccccc12 (stereo unspecified)
- CC50 at 120 h [1]: 21 µM
- selectivity ratio [2]: 95

Compound: Cc1ccc2nc(N3CCCc4ccc(F)cc4C3)cc(NCCN)c2c1
- CC50 at 120 h [1]: > 3.2 µM
- selectivity ratio [2]: > 32
- CLint scaled [3]: 160 mL/min/kg
- CLint scaled [4]: 6 mL/min/kg
- CLint scaled [5]: 24 mL/min/kg

Compound: NCCNc1cc(N2CCCc3ccccc3C2)nc2cc(Cl)ccc12
- CC50 at 120 h [1]: 7.5 µM
- selectivity ratio [2]: 2

Compound: NCCNc1cc(N2CCCc3ccccc3C2)nc2c(Cl)cccc12
- CC50 at 120 h [1]: 25 µM
- selectivity ratio [2]: 23

Compound: NCC(O)CNc1cc(N2CCCc3ccccc3C2)nc2ccccc12 (stereo unspecified)
- CC50 at 120 h [1]: 21 µM
- selectivity ratio [2]: 95

Compound: CC(O)CNc1cc(N2CCc3ccccc3C2)nc2ccccc12 (stereo unspecified)
- CC50 at 120 h [1]: 89 µM

Compound: Cc1ccc2nc(N3CCS(=O)(=O)c4ccccc4C3)cc(NCCCCN)c2c1
- CC50 at 120 h [1]: 92 µM
- selectivity ratio [2]: 13100

Compound: NCCNc1cc(N2CCCc3ccccc3C2)nc2ccc(C(F)(F)F)cc12
- CC50 at 120 h [1]: 6.7 µM
- selectivity ratio [2]: 6

Compound: N=C(N)NCCNc1cc(N2CCc3ccccc3C2)nc2ccccc12
- CC50 at 120 h [1]: > 100 µM
- selectivity ratio [2]: 43

Compound: Cc1ccc2nc(N3CC(=O)Nc4ccccc4C3)cc(NCCN)c2c1
- CC50 at 120 h [1]: 55 µM
- selectivity ratio [2]: 177
- CLint scaled [3]: 21 mL/min/kg
- CLint scaled [5]: 11 mL/min/kg

Compound: Cc1ccc2nc(N3CCNc4ccccc4C3)cc(NCCN)c2c1
- CC50 at 120 h [1]: 12 µM
- selectivity ratio [2]: 52
- CLint scaled [3]: 43 mL/min/kg
- CLint scaled [4]: 5 mL/min/kg
- CLint scaled [5]: 19 mL/min/kg
